The source of these data is ChEMBL document CHEMBL1153859, “Analogs of JHU75528, a PET ligand for imaging of cerebral cannabinoid receptors (CB1): development of ligands with optimized lipophilicity and binding affinity” (Eur J Med Chem, 2009).

Molecules are shown by their SMILES. The source made the active and inactive calls. The calls are words filed in the database; no cut-off is given here. Bounds are passed on as bounds.

Series [1] has as its target T1, Cannabinoid receptor 1 (Homo sapiens, UniProt P21554). The series is described as follows: biochemical. The class given is cell-based, HEK293.
Series [2] is described as follows: Octanol-phosphate buffer partition coefficient, log D at pH 7.4 by shake-flask method. The class given is physicochemical. The gist of the method:
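Octanol/phosphate buffer (pH 7.4) partition by conventional shake-flask; logD7.4 reported as mean ± S.D. of independent assays.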

Series [3] has as its system Mus musculus. Put plainly: Binding affinity to CB1 receptor in CD1 mouse brainstem at 200 uCi, iv after 60 mins in presence of rimonabant. The class given is functional, organism-based. Particulars: tested as the 11C-labelled form. The gist of the method: (§1)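 Controls got vehicle. 15 min later [11C] tracer (~7.4 MBq, ~200 μCi; ~300 GBq/μmol) was given i.v.; n=3 per group. Brains were harvested at 60 min and regions dissected on ice, then γ-counted against injectate standards as %ID/g tissue. Single-factor ANOVA, p ≤ 0.05.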

The subject of series [4] is Mus musculus. Put plainly: Binding affinity to CB1 receptor in CD1 mouse hippocampus at 200 uCi, iv after 60 mins in presence of rimonabant. The class given is functional, organism-based. To be noted: tested as the 11C-labelled form. The gist of the method:
as §1

Series [5] deals with T1, Cannabinoid receptor 1. The series is described as follows: Binding affinity to human CB1 receptor assessed as binding potential.
In series [6] the target is Cannabinoid receptor 1 (Mus musculus) (UniProt P47746). Put plainly: Antagonist activity at CB1 receptor in C57/BL6 mouse striatum assessed as blockade of WIN-55212-2 induced inhibition of glutamate release at 3 uM by electrophysiology. The series is classed as functional, tissue-based.
The test system of series [7] is Cannabinoid receptor 1 (Macaca mulatta). The series is described as follows: Binding affinity to Rhesus monkey CB1 receptor assessed as binding potential. Particulars: tested as the 11C-labelled form.

By Ki is commonly meant the equilibrium dissociation constant of an inhibitor or competing ligand from its target. What is called logD is lipophilicity at a set pH, counting ionised and neutral species.

T1 sequence (P21554 whole entry): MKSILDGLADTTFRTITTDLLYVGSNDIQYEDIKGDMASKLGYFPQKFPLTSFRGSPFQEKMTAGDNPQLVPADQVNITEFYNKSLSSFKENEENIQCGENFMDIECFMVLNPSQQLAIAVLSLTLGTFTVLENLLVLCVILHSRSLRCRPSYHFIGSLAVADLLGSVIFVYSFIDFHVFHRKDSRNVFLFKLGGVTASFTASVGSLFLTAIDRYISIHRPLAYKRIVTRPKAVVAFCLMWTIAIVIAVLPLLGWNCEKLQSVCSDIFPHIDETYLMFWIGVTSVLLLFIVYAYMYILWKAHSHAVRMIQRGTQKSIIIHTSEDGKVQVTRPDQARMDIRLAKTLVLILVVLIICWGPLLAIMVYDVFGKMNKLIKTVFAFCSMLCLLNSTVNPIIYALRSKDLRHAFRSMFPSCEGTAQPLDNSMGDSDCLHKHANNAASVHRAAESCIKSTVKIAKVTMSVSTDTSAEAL
Sequence of Cannabinoid receptor 1 (Mus musculus) (P47746 whole entry): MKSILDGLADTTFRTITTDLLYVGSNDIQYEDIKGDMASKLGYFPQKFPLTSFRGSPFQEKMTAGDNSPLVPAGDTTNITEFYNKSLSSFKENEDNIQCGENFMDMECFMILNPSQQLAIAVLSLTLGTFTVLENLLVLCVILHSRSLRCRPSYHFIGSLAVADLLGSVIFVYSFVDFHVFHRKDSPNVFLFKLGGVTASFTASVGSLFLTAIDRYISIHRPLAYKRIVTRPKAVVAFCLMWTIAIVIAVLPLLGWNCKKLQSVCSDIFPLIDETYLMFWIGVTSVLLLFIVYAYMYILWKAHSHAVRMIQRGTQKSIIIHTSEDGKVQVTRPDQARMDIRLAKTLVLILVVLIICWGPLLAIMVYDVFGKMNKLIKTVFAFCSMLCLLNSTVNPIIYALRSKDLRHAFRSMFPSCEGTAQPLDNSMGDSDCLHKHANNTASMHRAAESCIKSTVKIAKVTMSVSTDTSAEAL

Regarding `N#Cc1c(C(=O)NN2CCOCC2)nn(-c2ccc(Cl)cc2Cl)c1-c1ccc(I)cc1`, the affinity at Cannabinoid receptor 1 [1] corresponds to a Ki of 131 nM. The log distribution coefficient (logD) in series [2] came out at 3.2.

In the case of `COc1ccc(-c2c(C(N)=O)c(C(=O)NN3CCCCC3)nn2-c2ccccc2Br)cc1`, at Cannabinoid receptor 1 [1], the Ki was over 10000 nM. This compound returned a pH-dependent lipophilicity (logD) in series [2] of 2.5.

The compound `N#Cc1c(C(=O)NN2CCCCC2)nn(-c2ccc(Cl)cc2Cl)c1-c1ccc(Cl)cc1` had a Ki at Cannabinoid receptor 1 [1] of 24 nM. The compound also gave a log distribution coefficient (logD) in series [2] of 3.5.

On to `N#Cc1c(C(=O)NN2CCCCC2)nn(-c2ccc(Cl)cc2Cl)c1-c1ccc(Br)cc1`, for which the Ki at Cannabinoid receptor 1 [1] is 14 nM. This compound also came in with a logD in series [2] of 3.7.

On to `COc1ccc(-c2c(C#N)c(C(=O)NN3CCCC3)nn2-c2ccc(Cl)cc2Cl)cc1`, for which the affinity on Cannabinoid receptor 1 [1], expressed as Ki, was 2 nM. The result in the series with Mus musculus [3] was Active. Also, the outcome in the series with Mus musculus [4] was inactive.

The compound `COc1ccc(-c2c(C#N)c(C(=O)NN3CCCCC3)nn2-c2ccc(F)cc2Cl)cc1` displayed a Ki at Cannabinoid receptor 1 [1] of 13 nM. In addition, the logD in series [2] worked out at 2.8.

In the case of `Cc1c(C(=O)NN2CCOCC2)nn(-c2ccc(Cl)cc2Cl)c1-c1ccc(I)cc1`, the Activity at Cannabinoid receptor 1 [5] (tested as the 123I-labelled form) is 0.21; at Cannabinoid receptor 1 [5] (tested as the 124I-labelled form), 0.37.

As to `COc1ccc(-c2c(C#N)c(C(=O)NN3CCCCC3)nn2-c2ccc(Cl)cc2Cl)cc1` [JHU-75528], the affinity on Cannabinoid receptor 1 [1], expressed as Ki, was 11 nM. The result in series [6] was Active. The Activity in series [7] came out at 0.6.

With `COc1ccc(-c2c(C#N)c(C(=O)NN3CCCCC3)nn2-c2ccccc2Br)cc1`, affinity on Cannabinoid receptor 1 [1] was put at a Ki of 4.7 nM. Further, in series [2], the logD is 3.4.

`N#Cc1c(C(=O)NN2CCCCC2)nn(-c2ccc(Cl)cc2Cl)c1-c1ccc(I)cc1`: the Ki at Cannabinoid receptor 1 [1] was 33 nM. The compound further came in with a pH-dependent lipophilicity (logD) in series [2] of 3.9.

On Cannabinoid receptor 1 [1], `COc1ccc(-c2c(C#N)c(C(=O)NN3CCCCC3)nn2-c2ccc(F)cc2Br)cc1` returned a Ki of 32 nM. In addition, in series [2], the logD worked out at 2.9.

`CCCCCCC(C)(C)c1cc(O)c2c(c1)OC(C)(C)[C@@H]1CC=C(CO)C[C@@H]21`: the affinity at Cannabinoid receptor 1 [1], expressed as Ki, was 1.5 nM.

In the case of `N#Cc1c(C(=O)NN2CCCCC2)nn(-c2ccc(Cl)cc2Cl)c1-c1ccc(OCF)cc1`, the affinity at Cannabinoid receptor 1 [1], expressed as Ki, was 10.3 nM. In series [2], this compound showed a logD of 2.9.

At Cannabinoid receptor 1 [1], `N#Cc1c(C(=O)NN2CCOCC2)nn(-c2ccc(Cl)cc2Cl)c1-c1ccc(Br)cc1` gave an inhibition constant Ki of over 1000 nM. The same compound yielded a logD in series [2] of 3.1.
